Changes are numbered by the printed parent chain.
Columns and labels:
[1] = target: T1, Penicillin-binding protein 2x (Streptococcus pneumoniae serotype 4 (strain ATCC BAA-334 / TIGR4)) (UniProt P14677); test: Inhibition of penicillin-resistant Streptococcus pneumoniae 5204 PBP2x using S2d as substrate assessed as residual activity at 1 mM incubated for 4 hrs prior to substrate addition by DNTB-based spectrophotometry
T1 sequence (whole entry): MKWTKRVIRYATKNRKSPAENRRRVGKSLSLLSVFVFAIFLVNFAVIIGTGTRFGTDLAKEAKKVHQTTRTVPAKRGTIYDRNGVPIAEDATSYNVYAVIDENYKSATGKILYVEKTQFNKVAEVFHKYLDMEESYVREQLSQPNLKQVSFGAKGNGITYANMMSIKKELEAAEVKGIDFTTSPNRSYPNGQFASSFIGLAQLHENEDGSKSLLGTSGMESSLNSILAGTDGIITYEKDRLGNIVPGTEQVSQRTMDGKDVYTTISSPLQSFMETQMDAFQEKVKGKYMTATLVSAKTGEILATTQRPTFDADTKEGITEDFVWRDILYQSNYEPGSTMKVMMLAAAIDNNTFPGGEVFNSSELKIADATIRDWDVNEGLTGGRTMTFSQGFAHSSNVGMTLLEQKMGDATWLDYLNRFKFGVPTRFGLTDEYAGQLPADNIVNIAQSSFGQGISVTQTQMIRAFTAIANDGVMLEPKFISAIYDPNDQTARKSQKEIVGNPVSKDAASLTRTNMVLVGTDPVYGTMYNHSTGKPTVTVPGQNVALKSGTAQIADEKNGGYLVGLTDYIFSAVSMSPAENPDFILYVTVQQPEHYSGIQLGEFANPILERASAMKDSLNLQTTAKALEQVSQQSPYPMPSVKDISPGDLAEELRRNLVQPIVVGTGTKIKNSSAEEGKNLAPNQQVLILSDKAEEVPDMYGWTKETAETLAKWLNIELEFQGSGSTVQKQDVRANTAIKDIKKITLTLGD

[2] = test system: Streptococcus pneumoniae; test: Inhibition of Streptococcus pneumoniae PBP1b using PATP thioester as substrate assessed as residual activity at 100 uM incubated for 60 mins prior to substrate addition by DNTB-based spectrophotometry in the presence of triton X 100
Method in brief: (§1)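 Assay B: S. pneumoniae PBP1b (0.2 µM) pre-incubated with inhibitor 60 min at 25 °C in 10 mM sodium phosphate pH 7.0, 100 mM D-alanine, 0.01 mg/mL BSA, 0.01% Triton X-100. Residual activity from initial rates of PATP thioester (5 mM) hydrolysis with DTNB (1.0 mM); IC50 by non-linear regression of residual activity across concentrations.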

[3] = test system: Streptococcus pneumoniae; test: Inhibition of Streptococcus pneumoniae PBP1b assessed as residual activity at 1mM incubated for 60 mins prior to fluoresceyl-ampicillin labelling measured after 20 mins by SDS-PAGE analysis in the presence of triton X 100
Method in brief: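 Assay A: purified S. pneumoniae PBP1b (0.7 µM) pre-incubated with inhibitor in 10 mM sodium phosphate pH 7.0, 60 min, 25 °C, 0.01% Triton X-100. Remaining active enzyme labelled with fluoresceyl-ampicillin (10 µM), 20 min; reaction stopped, run on SDS-PAGE, fluorescence of the band quantified as residual activity.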

[4] = test system: Enterococcus faecium; test: Inhibition of penicillin-resistant Enterococcus faecium PBP5fm assessed as residual activity at 1 mM incubated for 4 hrs prior to prior to fluoresceyl-ampicillin labelling measured after 20 mins by SDS-PAGE analysis
[5] = target: D-alanyl-D-alanine carboxypeptidase (Actinomadura sp. R39) (UniProt P39045); test: Inhibition of Actinomadura sp. R39 PBP using S2d as substrate assessed as residual activity at 1 mM incubated for 60 mins prior to substrate addition by DTNB-based spectrophotometry
Method in brief: (§2)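 R39 (Actinomadura, prepared per Granier), 3.5 nM, pre-incubated with inhibitor 60 min at 25 °C in 10 mM sodium phosphate pH 7.2, 100 mM NaCl, 100 mM D-alanine, 0.01 mg/mL BSA; inhibitors from DMF stock, 1% DMF final. Residual activity from initial rate of S2d (1 mM) hydrolysis with DTNB (1 mM), read at 412 nm, corrected for spontaneous hydrolysis; triplicates, uninhibited control six replicates per plate.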

[6] = test system: Staphylococcus aureus; test: Inhibition of penicillin-resistant Staphylococcus aureus PBP2a assessed as residual activity at 1 mM incubated for 4 hrs prior to prior to fluoresceyl-ampicillin labelling measured after 20 mins by SDS-PAGE analysis
[7] = target: T2, Penicillin-binding protein 2X (Streptococcus pneumoniae R6) (UniProt P59676); test: Inhibition of penicillin-sensitive Streptococcus pneumoniae R6 PBP2x using S2d as substrate assessed as residual activity at 1 mM incubated for 60 mins prior to substrate addition by DTNB-based spectrophotometry
T2 sequence (whole entry): T1 sequence (whole entry) with T385M
Method in brief: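 S. pneumoniae PBP2x-R6, 0.09 µM, pre-incubated with inhibitor in 10 mM sodium phosphate pH 7.0 with 0.01 mg/mL BSA, 60 min, 25 °C; 1% DMF final. S2d (1 mM) plus DTNB (1 mM) then added; residual activity taken from initial hydrolysis rate at 412 nm, corrected for spontaneous hydrolysis; triplicates, six no-inhibitor controls per plate.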

[8] = target: T1, Penicillin-binding protein 2x (Streptococcus pneumoniae serotype 4 (strain ATCC BAA-334 / TIGR4)); test: Inhibition of penicillin-resistant Streptococcus pneumoniae 5204 PBP2x using S2d as substrate assessed as residual activity at 1 mM incubated for 4 hrs prior to substrate addition by DNTB-based spectrophotometry in the presence of triton X 100
[9] = target: T2, Penicillin-binding protein 2X (Streptococcus pneumoniae R6); test: Inhibition of penicillin-sensitive Streptococcus pneumoniae R6 PBP2x using S2d as substrate assessed as residual activity at 1 mM incubated for 60 mins prior to substrate addition by DTNB-based spectrophotometry in presence of triton X 100
Method in brief: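 PBP2xR6 (0.09 µM) pre-incubated with inhibitor for 60 min at 25 °C in 10 mM sodium phosphate pH 7.0, 0.01 mg/mL BSA, with 0.01% Triton X-100. 1% DMF final. S2d (1 mM) and DTNB (1 mM) then added. Initial hydrolysis rate read at 412 nm. Triplicates. Uninhibited activity from six replicates per plate.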

[10] = target: D-alanyl-D-alanine carboxypeptidase (Actinomadura sp. R39) (UniProt P39045); test: Inhibition of Actinomadura sp. R39 PBP using S2d as substrate assessed as residual activity at 1 mM incubated for 60 mins prior to substrate addition by DTNB-based spectrophotometry in presence of triton X 100; method in brief: as §2
[11] = test system: Streptococcus pneumoniae; test: Inhibition of Streptococcus pneumoniae PBP1b using PATP thioester as substrate assessed as residual activity at 1 mM incubated for 60 mins prior to substrate addition by DNTB-based spectrophotometry in the presence of triton X 100; method in brief: as §1
[12] = target: T3, Penicillin-binding protein 2X (Streptococcus pneumoniae R6, UniProt P59676); test: Inhibition of penicillin-sensitive Streptococcus pneumoniae R6 PBP2x using S2d as substrate incubated for 60 mins prior to substrate addition by DTNB-based spectrophotometry
T3 sequence (P59676 whole entry): T1 sequence (whole entry) with T385M
Method in brief: (§3)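 PBP purified per earlier method. Pre-incubation: enzyme with inhibitor (DMF stock, 1% DMF final) at 25 °C for 60 min. Buffer for R39 (3.5 nM): 10 mM sodium phosphate pH 7.2, 100 mM NaCl, 100 mM D-alanine, 0.01 mg/mL BSA. Buffer for PBP2xR6: 10 mM sodium phosphate pH 7.0, 0.01 mg/mL BSA. S2d (1 mM) and DTNB (1 mM) then added. Initial hydrolysis rate read at 412 nm. Triplicates. IC50 by non-linear regression of residual activity over a concentration range, with 0.01% Triton X-100.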

[13] = Inhibition of Streptococcus pneumoniae PBP1b using PATP thioester as substrate incubated for 60 mins prior to substrate addition by DNTB-based spectrophotometry in the presence of triton X 100; method in brief: as §1
[14] = target: T4, D-alanyl-D-alanine carboxypeptidase (Actinomadura sp. R39, UniProt P39045); test: Inhibition of Actinomadura sp. R39 PBP using S2d as substrate incubated for 60 mins prior to substrate addition by DTNB-based spectrophotometry; method in brief: as §3
[15] = target: T4, D-alanyl-D-alanine carboxypeptidase; test: Binding affinity to Actinomadura sp. R39 PBP

D-alanyl-D-alanine carboxypeptidase (Actinomadura sp. R39), sequence (P39045 whole entry): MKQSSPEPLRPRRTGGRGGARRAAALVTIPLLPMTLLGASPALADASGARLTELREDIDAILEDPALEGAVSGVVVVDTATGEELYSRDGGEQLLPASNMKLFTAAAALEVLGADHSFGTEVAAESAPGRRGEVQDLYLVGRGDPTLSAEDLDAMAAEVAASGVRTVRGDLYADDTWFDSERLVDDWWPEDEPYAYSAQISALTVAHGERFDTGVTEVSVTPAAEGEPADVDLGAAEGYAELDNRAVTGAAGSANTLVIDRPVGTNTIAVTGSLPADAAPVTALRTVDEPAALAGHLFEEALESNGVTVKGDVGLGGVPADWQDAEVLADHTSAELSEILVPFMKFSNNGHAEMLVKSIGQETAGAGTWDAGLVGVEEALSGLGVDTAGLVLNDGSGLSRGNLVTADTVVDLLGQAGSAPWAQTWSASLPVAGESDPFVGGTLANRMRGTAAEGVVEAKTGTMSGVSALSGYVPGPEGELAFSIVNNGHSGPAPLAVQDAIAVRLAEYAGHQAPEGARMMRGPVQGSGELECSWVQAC
T4 sequence (P39045 whole entry): as above

Row | SMILES | Activity [1] [%] | Activity [2] [%] | Activity [3] [%] | Activity [4] [%] | Activity [5] [%] | Activity [6] [%] | Activity [7] [%] | Activity [8] [%] | Activity [9] [%] | Activity [10] [%] | Activity [11] [%] | IC50 [12] [µM] | IC50 [13] [µM] | IC50 [14] [µM] | Ki [15] [µM]
1 | COc1ccc(C(=O)NCB(O)O)cc1 | 94 | 82 | 38 | 81 | 50 | 92 | 81 | – | – | – | – | – | – | – | –
2 | COc1cccc(OC)c1C(=O)NCC(=O)O | – | – | – | – | 87 | – | – | – | – | – | – | – | – | – | –
3 | COc1ccc(C(=O)NCB(O)O)c(OC)c1 | – | 76 | 18 | 86 | – | 91 | – | 97 | 69 | 69 | – | – | – | – | –
4 | COc1ccccc1C(=O)NCB(O)O | 99 | 67 | – | – | 43 | – | 86 | – | – | – | 1 | – | – | – | –
5 | O=C(NCB(O)O)c1ccccc1 | 81 | – | 56 | 79 | – | 81 | 78 | – | – | 80 | – | – | – | – | –
6 | NCB(O)O | – | – | – | – | 99 | – | – | – | – | – | – | – | – | – | –
7 | O=C(NCB(O)O)c1c(F)cccc1F | – | 7 | – | 88 | 6 | 91 | 40 | 86 | – | – | – | 906 | 7 | 35 | –
8 | O=C(NCB(O)O)c1ccccc1C(F)(F)F | 109 | – | 69 | – | 5 | – | 44 | – | – | – | – | 481 | – | 15 | –
9 | O=C(NCB(O)O)c1ccccc1Cl | – | 20 | – | 97 | – | 81 | – | 70 | 31 | 15 | – | 262 | – | 85 | 42
10 | O=C(NCB(O)O)c1ccc(Cl)cc1 | 101 | 70 | 29 | 93 | 73 | 100 | 89 | – | – | – | – | – | – | – | –
11 | CC(=O)NCB(O)O | 97 | – | – | – | 74 | – | 100 | – | – | – | 87 | – | – | – | –
12 | COc1ccc(C(=O)NCB(O)O)cc1OC | – | – | 90 | 78 | 81 | 75 | 82 | 98 | – | – | – | – | – | – | –
13 | O=C(Cc1ccccc1[N+](=O)[O-])NCB(O)O | 86 | 52 | – | 84 | 52 | 85 | 31 | – | – | – | – | 339 | – | – | –
14 | O=C(Cc1ccccc1Cl)NCB(O)O | 90 | 96 | 24 | 88 | 57 | 77 | 26 | – | – | – | – | 649 | – | – | –
15 | O=C(Cc1ccccc1)NCB(O)O | – | – | – | 83 | 29 | 90 | 57 | 97 | – | – | 56 | – | – | 320 | 125
16 | O=C(NCB(O)O)c1ccccc1F | – | 14 | – | 83 | 30 | 88 | 56 | 106 | – | – | – | – | – | 505 | –
17 | O=C(NCB(O)O)c1ccccc1[N+](=O)[O-] | – | 24 | – | 88 | – | 92 | – | 108 | 21 | 0 | – | 138 | – | 0.6 | 0.36
18 | O=C(CCC1CCCC1)NCB(O)O | – | – | 59 | 85 | 71 | 100 | 79 | 98 | – | – | – | – | – | – | –
19 | O=C(NCB(O)O)c1cccs1 | – | – | – | – | – | – | – | – | 66 | 73 | – | – | – | – | –
20 | O=C(Cc1ccc(Cl)cc1)NCB(O)O | – | 69 | 20 | 88 | 71 | 89 | 32 | 82 | – | – | – | 376 | – | – | –
